# Reference: ChEMBL document CHEMBL3616437, “Thiazole compounds with activity against Cryptococcus gattii and Cryptococcus neoformans in vitro” (Eur J Med Chem, 2015)
# Tests used:
# [1] = system: Cryptococcus neoformans; test: Antifungal activity against Cryptococcus neoformans ATCC 24067 after 48 to 72 hrs by broth microdilution method; assay type: functional
# How it was run: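 CLSI M27-A3 broth microdilution. Isolates subcultured twice on SDA, 48 h at 35°C. Saline suspension adjusted to 70% transmittance at 530 nm, then diluted to 1-5 x10^3 cells/mL in RPMI with L-glutamine, 0.165 M MOPS, pH 7.0. Compounds in DMSO, tested at […]. 35°C for 48-72 h. MIC read visually as the lowest concentration giving an optically clear well.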
# [2] = Selectivity index, ratio of IC50 for African green monkey Vero cells to MIC for Cryptococcus neoformans ATCC 24067; assay type: toxicity, cell-based
# [3] = Cytotoxicity against C57BL/6 mouse peritoneal macrophages assessed as cell viability measured after 48 hrs by MTT assay; assay type: cell-based; conditions: C57BL/6, Peritoneal macrophage cell
# How it was run: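 Thioglycollate-elicited peritoneal macrophages from male C57BL/6 mice, 6–8 weeks old, in RPMI with 10% FBS. Seeded 1 x 10^5 cells/well, pre-incubated 24 h at 37°C. Exposed 48 h at 37°C, 5% CO2, to eight nonserial dilutions from 100 to 0.0128 µM, with 0.5% DMSO control. MTT read-out, % inhibition versus DMSO control. IC50 reported as median with 95% CI. Triplicate, two independent experiments.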
# [4] = system: Vero; test: Cytotoxicity against African green monkey Vero cells assessed as cell viability measured after 48 hrs by MTT assay; assay type: cell-based; conditions: Chlorocebus sabaeus
# How it was run: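 VERO cells in D-MEM with 5% FBS, used up to 20 passages. Seeded 1 x 10^4 cells/well, pre-incubated 24 h at 37°C. Exposed 48 h at 37°C, 5% CO2, to eight nonserial dilutions from 100 to 0.0128 µM, with 0.5% DMSO control. MTT reduction read-out, corrected for background and blank. IC50 reported as median with 95% CI. Triplicate, two independent experiments.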
# [5] = Selectivity index, ratio of IC50 for C57BL/6 mouse peritoneal macrophages to MIC for Cryptococcus neoformans ATCC 24067
# How it was run: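 SI = IC50/MIC. Thioglycollate-elicited peritoneal macrophages from C57BL/6 mice are seeded at 1 x 10^5/well. They are exposed for 48 h at 37°C to eight concentrations from 100 to 0.0128 µM. Viability read by MTT versus 0.5% DMSO control, triplicate in two experiments.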
MIC [1] [µM],Compound,selectivity ratio [2],IC50 [3] [µM],IC50 [4] [µM],Ratio [5]
15.6,C(=C1/CCCC/C1=N\Nc1nc(-c2ccccc2)cs1)/c1ccccc1,6.41,> 100,> 100,6.41
> 250,COc1ccc(-c2csc(N/N=C/c3ccncc3)n2)cc1,–,–,–,–
> 250,COc1ccc(-c2csc(N/N=C/c3ccc(C)cc3)n2)cc1,–,–,–,–
> 250,COc1ccc(-c2csc(N/N=C/c3ccccc3)n2)cc1,–,–,–,–
> 250,COc1ccc(-c2csc(N/N=C/c3ccc(N(C)C)cc3)n2)cc1,–,–,–,–
7.8,COc1ccc(-c2csc(N/N=C3\CCCC\C3=C/c3ccccc3)n2)cc1,12.8,> 100,> 100,12.8
7.8,Clc1ccc(-c2csc(N/N=C3\CCCC\C3=C/c3ccccc3)n2)cc1,12.8,> 100,> 100,12.8
15.6,COc1ccc(/C=N/Nc2nc(-c3ccc(Cl)cc3)cs2)cc1OC,6.41,> 100,> 100,6.41
> 250,CN(C)c1ccc(/C=N/Nc2nc(-c3ccccc3)cs2)cc1,–,–,–,–
